Experimental data published in ChEMBL document CHEMBL1126774, “Synthesis and antiviral activity of novel 5-(1-azido-2-haloethyl) and 5-(1-azido-, amino-, or methoxyethyl) analogs of 2'-deoxyuridine” (J Med Chem, 1993).

Assays:
[1] = Inhibitory concentration of the drug against the cytopathic effect for E-377 strain of herpes simplex virus-1 (HSV-1) in human HFF cells; format: functional, cell-based
How it was run: (§1)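 HFF CPE assay: low-passage cells seeded 24 h before in MEM + 10% FBS, switched to MEM + 2% FBS. Drug added in triplicate, serially diluted 1:5, plus HSV-1 or HSV-2 at 1000 PFU/well; 3 days at 37 °C in CO2. Staining with 0.1% crystal violet, read at 620 nm. Value is concentration (µM) reducing CPE by 50%.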

[2] = Inhibitory concentration of the drug against the cytopathic effect for MS strain of herpes simplex virus-2 (HSV-2) in human HFF cells; format: functional, cell-based; how it was run: as §1
[3] = Inhibitory concentration of the drug against the cytopathic effect for ellen strain of […] in human HFF cells; format: functional, cell-based
Homo sapiens [4] = species: Homo sapiens; experiment: Concentration of the drug required to reduce the proliferation of human foreskin fibroblast cells; format: functional
How it was run: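 HFF cells seeded 24 h before in MEM + 10% FBS; drugs serially diluted 1:5 in MEM + 10% FBS over 100 µg/mL to 0.03 µg/mL, 72 h at 37 °C in CO2; cells trypsinized and counted on a Coulter counter; value is concentration (µM) reducing proliferation to 50% of untreated controls.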

Homo sapiens [5] = species: Homo sapiens; experiment: Concentration of the drug required to reduce the uptake of neural red stain by uninfected cell monolayers (HFF); format: functional
How it was run: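 HFF cells plated 24 h before assay at 2.5×10^4 cells/well; drug added in 1:5 serial dilution, incubated 7 days at 37 °C in CO2; 0.01% neutral red in DPBS 1 h, washed, dye extracted with 50% EtOH/1% acetic acid, OD 550 nm; value is concentration (µM) reducing uptake to 50% of untreated uninfected controls.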

Raji = experiment: Inhibitory concentration of the drug against the antigen production against P3HR-1 strain of epstein barr virus-2 (EBV) in Raji cells; format: functional, cell-based; settings: Homo sapiens
How it was run: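 Raji cells infected with EBV P3HR-1; drug added after adsorption (45 min, 37 °C) and washing, then 2 days in complete medium. Cells counted, smears stained with monoclonal antibodies to early antigen components and VCA plus fluorescent detection; positive cells counted. Value is concentration (µM) reducing antigen production to 50% of untreated infected controls.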

[6] = test system: Human cytomegalovirus (Human herpesvirus 5); experiment: Inhibitory concentration of the drug against the cytopathic effect for AD169 strain of human cytomegalovirus (HCMV) in human HFF cells

SMILES	EC50 [1] [nM]	EC50 [2] [nM]	EC50 [3] [µM]	EC50 (Raji) [µM]	EC50 [6] [µM]	IC50 (Homo sapiens [4]) [µM]	IC50 (Homo sapiens [5]) [µM]
[N-]=[N+]=NC(CBr)c1cn([C@H]2C[C@H](O)[C@@H](CO)O2)c(=O)[nH]c1=O (stereo partly specified)	6400	2900	4	9.3	> 130	91	> 130
Nc1nc2c(ncn2COC(CO)CO)c(=O)[nH]1 [GANCICLOVIR]	–	–	–	–	0.5	168	> 390
COC(C)c1cn([C@H]2C[C@H](O)[C@@H](CO)O2)c(=O)[nH]c1=O (stereo partly specified)	1700	1000	> 87	–	5.9	330	> 175
[N-]=[N+]=NC(CI)c1cn([C@H]2C[C@H](O)[C@@H](CO)O2)c(=O)[nH]c1=O (stereo partly specified)	500	13200	12.3	4	> 118	76	> 118
Nc1nc2c(ncn2COCCO)c(=O)[nH]1 [ACYCLOVIR]	40	90	–	2.9	–	> 440	> 440
[N-]=[N+]=NC(CCl)c1cn([C@H]2C[C@H](O)[C@@H](CO)O2)c(=O)[nH]c1=O (stereo partly specified)	60	6600	4.5	11.1	> 150	> 300	> 150
CC(N=[N+]=[N-])c1cn([C@H]2C[C@H](O)[C@@H](CO)O2)c(=O)[nH]c1=O (stereo partly specified)	> 170000	> 170000	> 67	–	> 170	81	> 170

More lines, main results first:

EC50 [1] [nM]	EC50 [2] [nM]	EC50 [3] [µM]	EC50 (Raji) [µM]	EC50 [6] [µM]	SMILES	IC50 (Homo sapiens [4]) [µM]	IC50 (Homo sapiens [5]) [µM]
20	2210	0.01	–	24.8	O=c1[nH]c(=O)n([C@H]2C[C@H](O)[C@@H](CO)O2)cc1/C=C/I	4.4	86
600	1500	66.4	12.1	0.9	CCc1cn([C@H]2C[C@H](O)[C@@H](CO)O2)c(=O)[nH]c1=O [EDOXUDINE]	115	> 195
> 100000	> 100000	> 250	44.6	> 125	CC(N)c1cn([C@H]2C[C@H](O)[C@@H](CO)O2)c(=O)[nH]c1=O (stereo partly specified)	> 250	> 125
